The values below come from ChEMBL document CHEMBL1208706, “Synthesis, antidepressant evaluation and QSAR studies of novel 2-(5H-[1,2,4]triazino[5,6-b]indol-3-ylthio)-N-(substituted phenyl)acetamides” (2010).

The test deals with Mus musculus. Briefly: Antidepressant activity in Swiss albino mouse assessed as reduction of immobility duration at 30 mg/kg, ip administered 3 times for 24 hrs measured after 1 hr last post dose by tail suspension test. The class given is functional. More on the design: scale not given: the % may be the effect or the level left. To be noted: route intraperitoneal. Summed up:
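Adult male Swiss albino mice (22 ± 2 g), housed with controlled humidity, temperature and day-night cycle. Compound in DMSO given ip at 30 mg/kg at t = 0, 18 and 24 h; vehicle controls got DMSO ip at 5 mL/kg. Tail suspension run 1 h after the final dose, immobility scored over 6 min. %DID = [(A − B)/A] × 100 against control; n = 6, mean ± SEM, one-way ANOVA with Dunnett's test.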
Regarding `CN(C)CCCN1c2ccccc2CCc2ccccc21` [IMIPRAMINE], the Activity was 60.58%. Regarding `O=C(CSc1nnc2c(n1)[nH]c1ccccc12)Nc1cccc([N+](=O)[O-])c1`, the Activity is reported as 58.75%. Turning to `O=C(CSc1nnc2c(n1)[nH]c1ccccc12)Nc1cccc(Cl)c1`, the Activity is recorded as 57.15%. As to `O=C(CSc1nnc2c(n1)[nH]c1ccccc12)Nc1ccccc1[N+](=O)[O-]`, the Activity is 42.66%. Regarding `O=C(NCCN1CCOCC1)c1ccc(Cl)cc1` [MOCLOBEMIDE], the Activity turned out to be 68.16%. The same measure for `O=C(CSc1nnc2c(n1)[nH]c1ccccc12)NCc1ccccc1`: 56.75%; for `O=C(CSc1nnc2c(n1)[nH]c1ccccc12)Nc1ccc(Br)cc1`: 67.59%. On to `O=C(CSc1nnc2c(n1)[nH]c1ccccc12)Nc1cccc(Br)c1`, for which the Activity is 66.57%. On to `O=C(CSc1nnc2c(n1)[nH]c1ccccc12)Nc1ccccc1Cl`, for which the Activity is 51.89%. `COc1ccccc1NC(=O)CSc1nnc2c(n1)[nH]c1ccccc12`: the Activity is reported as 24.3%. The same measure for `COc1cccc(NC(=O)CSc2nnc3c(n2)[nH]c2ccccc23)c1`: 31.08%; for `O=C(CSc1nnc2c(n1)[nH]c1ccccc12)Nc1ccc(Cl)cc1`: 68.33%. Turning to `Cc1ccc(NC(=O)CSc2n[nH]c3c4ccccc4nc-3n2)cc1`, the Activity is listed as 30.57%.

As for `O=C(CSc1nnc2c(n1)[nH]c1ccccc12)Nc1ccc([N+](=O)[O-])cc1`, the Activity is reported as 62.35%. On to `Cc1ccccc1NC(=O)CSc1nnc2c(n1)[nH]c1ccccc12`, for which the Activity was determined as 20.87%. Consider `COc1ccc(NC(=O)CSc2nnc3c(n2)[nH]c2ccccc23)cc1`, for which the Activity came out at 20.82%. For `Cc1cccc(NC(=O)CSc2nnc3c(n2)[nH]c2ccccc23)c1`, the Activity worked out at 26.29%.

In the case of `O=C(CSc1nnc2c(n1)[nH]c1ccccc12)Nc1ccccc1`, the Activity stood at 70.62%. Consider `CNCCC(Oc1ccc(C(F)(F)F)cc1)c1ccccc1` (stereo unspecified) [FLUOXETINE], for which the Activity stood at 69.48%.

Regarding `O=C(CSc1n[nH]c2c3ccccc3nc-2n1)NC1CCCCC1`, the Activity came to 47.51%. `O=C(CSc1nnc2c(n1)[nH]c1ccccc12)Nc1ccccc1Br`: the Activity stood at 42.84%.
